High-throughput results deposited in PubChem BioAssay by several laboratories.
FID counter = displaces DNA intercalator in HCV helicase counter-screen; DNA fluorescent intercalator displacement, fluorescence; inhibition, % at 7.9 µM; 0.17% of 290,000 active; AID 1845; in the data active = inhibition above about 37%;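 also: 0% = vehicle and 100% = reference compound; higher means more ethidium bromide displaced from hairpin DNA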
NS3 helicase inh = HCV NS3 helicase inhibition; NS3 helicase DNA unwinding, Cy5 molecular beacon fluorescence; inhibition, % at 10.9 µM; 0.56% of 290,000 active;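 active = inhibition above the mean of all tested compounds plus 3 SD, set per campaign, cut at about 35% in these data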;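 also: 0% = DMSO wells and 100% = thioflavine S control wells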
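assay system = NS3 helicase fragment of HCV | buffer or medium = MOPS pH 6.5, MgCl2, DTT, Tween20, BSA | timing = 60 min unwinding reaction at 25 °C after ATP addition | signal = Cy5 beacon fluorescence read at start and 1 h | read-out basis = % inhibition of unwinding | control set = low DMSO, high thioflavine S at 110 µM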
VIM-2 inhibitor = inhibitors of Pseudomonas aeruginosa VIM-2 metallo-beta-lactamase; purified VIM-2, nitrocefin hydrolysis, epi-absorbance fluorescence; 0.89% of 290,000 active; inhibition, % at 5.6 µM;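 active = inhibition above the mean of all tested compounds plus 3 SD, cutoff set per screening run, cut at about 7.5% in these data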;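 also: red hydrolysis product quenches plate fluorescence so inhibitors raise well fluorescence; 0% = enzyme with DMSO and 100% = DMSO without enzyme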
UBC9 SUMO inh = blocks human SUMOylation mediated by UBC9; inhibition, % at 35 µM; 0.36% of 290,000 active; HTRF SUMOylation assay, SAE1/SAE2 + UBC9, in vitro; in the data active = inhibition above about 50%, passing the limit was not always enough
Target sequence (P63279 whole entry, looked up): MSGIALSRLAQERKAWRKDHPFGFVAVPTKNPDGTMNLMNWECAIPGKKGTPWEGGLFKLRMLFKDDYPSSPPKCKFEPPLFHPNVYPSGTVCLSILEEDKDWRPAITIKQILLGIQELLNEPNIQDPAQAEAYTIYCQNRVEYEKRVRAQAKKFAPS
IMP-1 inh-1 = inhibitors of Pseudomonas aeruginosa IMP-1 metallo-beta-lactamase; purified IMP-1, nitrocefin hydrolysis, epi-absorbance fluorescence; inhibition, % at 5.6 µM; 0.45% of 290,000 active;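 active = inhibition above the mean plus 3 SD of all compounds in the same screening run, cut at about 4.5% in these data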;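 also: 0% = IMP-1 with DMSO and 100% = DMSO wells lacking enzyme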
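System: purified IMP-1; amount: IMP-1 0.2 nM before substrate addition; compound: single dose, 5.6 µM; times: 25 °C, 15 min preincubation, 25 min reaction; signal: Epi-absorbance via hydrolysed-nitrocefin quenching of white-plate fluorescence, 480/530 nm, EDTA stop; benchmarks: DMSO with and without IMP-1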
IMP-1 inh-2 = blocks IMP-1 metallo-beta-lactamase in VIM-2 selectivity screen | shares compounds with VIM-2 inhibitor | purified IMP-1, nitrocefin hydrolysis, epi-absorbance fluorescence | inhibition, % at 5.6 µM | 1,300 tested, under 10 active | AID 1856; call rule not given here;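 also: 0% = enzyme with vehicle and 100% = vehicle without enzyme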
VIM-2 FRET ctr = counter-screen for VIM-2 inhibitors: epi-absorbance artifacts via FRET; shares compounds with VIM-2 inhibitor; purified VIM-2, CCF2 FRET substrate hydrolysis; inhibition, % at 5.6 µM; 23% of 1,300 active; AID 1857;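 active = inhibition above the mean of all tested compounds plus 3 SD, cut at about 19% in these data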;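 also: 0% = VIM-2 plus DMSO and 100% = no enzyme wells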
TEM-1 counter = selectivity counter-screen for VIM-2 inhibitors: E. coli TEM-1 inhibitors; shares compounds with VIM-2 inhibitor; Purified TEM-1, nitrocefin hydrolysis, epi-absorbance fluorescence; inhibition, % at 5.6 µM; 3% of 1,300 active; AID 1866;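 active = inhibition above that campaign's mean inhibition plus 3 SD, cut at about 0.46% in these data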;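 also: 0% = TEM-1 with DMSO and 100% = TEM-1 with 100 µM potassium clavulanate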
Target sequence (P62593 whole entry, looked up): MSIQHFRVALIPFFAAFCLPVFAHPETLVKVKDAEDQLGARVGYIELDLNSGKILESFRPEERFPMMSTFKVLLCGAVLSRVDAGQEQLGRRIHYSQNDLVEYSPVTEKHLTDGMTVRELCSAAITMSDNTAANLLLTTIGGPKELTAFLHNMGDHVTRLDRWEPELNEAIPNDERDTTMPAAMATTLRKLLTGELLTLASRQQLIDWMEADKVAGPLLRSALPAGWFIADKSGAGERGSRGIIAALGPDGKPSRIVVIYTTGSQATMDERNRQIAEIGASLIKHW
VIM-2 inh conf = confirmation of P. aeruginosa VIM-2 metallo-beta-lactamase inhibitors | shares compounds with VIM-2 inhibitor | purified VIM-2, nitrocefin hydrolysis, epi-absorbance | inhibition, % at 5.6 µM | 96% of 1,300 active | AID 2187;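 active = inhibition of the VIM-2 beta-lactamase enzyme above about 11% from the earlier first-round screen, limit read from the data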;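 also: 0% = VIM-2 with DMSO and 100% = buffer wells without enzyme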
Numbers without * were called inactive; nt = no result given. A selection: hits, their analogues and other compounds. The true share with any hit is near 2.1%.

SMILES	FID counter	NS3 helicase inh	VIM-2 inhibitor	UBC9 SUMO inh	IMP-1 inh-1	IMP-1 inh-2	VIM-2 FRET ctr	TEM-1 counter	VIM-2 inh conf
O=C(c1ccc(Br)o1)N1CCN(c2ccc3nnc(-c4ccccc4)n3n2)CC1	-26.0	-2.8	16.1*	12.4	-2.1	-2.7	-2.0	-1.6	24.2*
CCN(CC)C(=O)Cn1cnc2sc(C(=O)NCCCN3CCOCC3)c(C)c2c1=O	-1.3	6.1	-6.7	5.2	-2.8	nt	nt	nt	nt
COc1ccc(C=O)c2[nH]c3c(Cl)ncnc3c12	-4.2	9.1	15.8*	2.8	-3.7	-2.7	-6.9	-5.1	24.2*
COCC(C)NC(=O)c1cccc([N+](=O)[O-])c1 (stereo not given)	-0.2	8.0	-0.3	-4.1	0.3	nt	nt	nt	nt
CCS(=O)(=O)N1CCC(C(=O)Nc2ccc3c(c2)CCC3)CC1	-19.2	3.6	-2.7	-1.2	-2.6	nt	nt	nt	nt
CCOC(=O)c1ccccc1N/C=C1\CCCCC1=O	-7.5	0.4	13.8*	-6.6	-2.5	-1.7	23.9*	-4.0	26.6*
Cn1nc(C(F)(F)F)c(-c2ccccc2)c1NC(=O)CCC(=O)O	-7.7	13.1	-1.6	-1.9	-1.9	nt	nt	nt	nt
O=C(CNC(=O)c1ccc(F)cc1)N/N=C/c1cccnc1	-3.6	-8.2	0.6	7.1	-1.6	nt	nt	nt	nt
O=C(NCCN1CCOCC1)C1CCN(c2ncnc3c2sc2cccc(F)c23)CC1	-0.5	-9.6	22.6*	23.2	-1.2	-1.8	3.2	-7.1	36.7*
O=C(CSc1nnc(-c2cccs2)n1CC1CCCO1)c1cc2ccccc2o1 (stereo not given)	-24.0	-0.2	13.8*	26.4	-2.0	-3.6	30.7*	-9.4	17.2*
O=C(COc1cc2oc(=O)c3c(c2cc1Cl)CCC3)NCCN1CCOCC1	7.3	7.0	23.2*	1.5	0.8	-1.9	-0.5	-5.7	29.7*
CCCN(CCC)CCCNC(=O)c1cc2c(=O)n(CC)c3ccccc3c2s1	10.2	-25.9	14.0*	15.8	0.7	-2.3	-2.3	-5.1	21.2*
O=C1C(Br)=Cc2cccc3cccc1c23	4.8	10.0	15.3*	22.9	0.1	-1.8	1.3	-6.1	20.3*
CCOc1ccc(/C=C2/SC(=S)N(C(C(=O)O)c3ccccc3)C2=O)cc1OCC (stereo not given)	-28.1	19.9	-2.9	25.1	-2.1	nt	nt	nt	nt
COc1ccc(Cc2nnc(NC(=O)C3CCCO3)s2)cc1 (stereo not given)	-9.5	2.9	-1.5	5.6	-0.3	nt	nt	nt	nt
O=C(NCc1cccnc1)c1nn2cccnc2c1Cl	-2.1	-0.8	-1.4	19.0	-2.8	nt	nt	nt	nt
CC1Nc2ccc(C(=O)NC3CCCCC3)cc2NC1=O (stereo not given)	-8.1	3.1	-0.2	14.5	-1.7	nt	nt	nt	nt
Cc1cc(=O)oc2cc(OC(C)C(=O)NCc3ccccn3)ccc12 (stereo not given)	-10.1	3.4	-4.7	9.0	-1.6	nt	nt	nt	nt
CCOC(=O)c1cnc2c(C)c(Cl)ccc2c1NCCCN1CCOCC1	54.4*	17.6	16.4*	3.0	-0.5	0.0	1.4	-1.1	24.9*
CCC1CCCCN1CCCNC(=O)c1cc2c(=O)oc3ccc(C)cc3c2s1 (stereo not given)	25.0	-25.4	12.4*	-11.3	-0.1	-3.5	4.6	-10.3	16.9*
OCC1(CCOc2ccccc2)CCN(Cc2ccccc2C(F)(F)F)CC1	5.3	-25.1	-2.0	7.9	-3.4	nt	nt	nt	nt
O=[N+]([O-])c1cc(CN2CCCC2)c2cccnc2c1O	-7.3	24.9	38.3*	48.8	-4.9	-2.9	3.2	-6.1	44.5*
COc1cc(NC(=O)CCNS(=O)(=O)c2ccc3c(c2)CCC(=O)N3)cc(OC)c1	-5.5	1.4	-2.0	-10.1	-4.5	nt	nt	nt	nt
COc1cccc(N2CCc3c(C)nc4ccc(Cl)cc4c32)c1	1.6	-26.4	21.9*	26.2	-2.2	-3.7	-4.8	-5.9	29.5*
NC(=S)NNc1cccc2cccnc12	9.2	-17.7	18.1*	92.4*	-2.6	-5.1	-15.5	-10.4	14.8*
SMILES	FID counter	NS3 helicase inh	VIM-2 inhibitor	UBC9 SUMO inh	IMP-1 inh-1	IMP-1 inh-2	VIM-2 FRET ctr	TEM-1 counter	VIM-2 inh conf
CC(SC1=NCCN1S(=O)(=O)c1ccccc1)c1ccccc1 (stereo not given)	-23.9	-8.9	-2.8	0.0	-3.1	nt	nt	nt	nt
COc1cc(CNCc2ccccn2)ccc1OCc1cccc(Cl)c1	12.5	-39.2	12.2*	19.3	-2.4	-2.8	-23.8	-4.8	29.1*
O=C(CSc1nnc(NC(=O)c2cc(Br)ccc2Cl)s1)NCC1CCCO1 (stereo not given)	-28.6	3.7	25.1*	-5.2	-3.4	-2.5	48.1*	-5.3	33.5*
COc1ccc(-c2cnc(SCC(=O)Nc3cc(C)on3)n2Cc2ccco2)cc1	-25.6	-2.0	-3.3	-15.2	-3.1	nt	nt	nt	nt
O=C(O)c1cccc2[nH]c(C(F)(F)F)nc12	-1.0	-7.3	-5.4	-1.5	-1.2	nt	nt	nt	nt
CCOC(=O)c1cnc2c(ccc3ccccc32)c1NCCCN(C)C	81.1*	13.7	25.3*	4.2	1.3	0.6	10.8	-6.3	34.9*
COc1ccc2nc(N=Nc3ccc(N(C)C)cc3)sc2c1	5.4	-2.7	-3.7	18.6	-2.3	nt	nt	nt	nt
O=C(COc1cc2oc(=O)c3c(c2cc1Cl)CCC3)Nc1ccccn1	-18.7	13.9	6.4	16.1	-0.8	nt	nt	nt	nt
C=C(C)C(=O)Nc1cccc(C2=NOC3(C2)C[C@H](C(N)=O)N(C(=O)/C=C/C)C3)c1 (stereo not given in full)	nt	nt	nt	-9.0	nt	nt	nt	nt	nt
COCC(C)NC(=O)c1cc2cccc([N+](=O)[O-])c2[nH]1 (stereo not given)	-2.6	4.2	21.2*	-14.2	-3.6	-3.5	39.1*	-5.3	23.2*
O=[N+]([O-])c1cc(CN2CCN(c3cccc(C(F)(F)F)c3)CC2)c2cccnc2c1O	-5.5	16.9	34.9*	85.7	-4.0	-3.4	1.8	-6.7	14.7*
O=Nc1c2nc3ccccc3n(O)c-2c2ccccc12	9.7	-1.1	16.1*	15.9	-4.5	-3.8	-1.1	-5.0	27.1*
Cc1cc(C)c2c(n1)nn1c(NCCCN(C)C)cc(C)nc21	18.3	-4.1	19.2*	26.3	-2.4	-3.9	-3.0	-6.9	30.8*
CCCN(CCC)CCCNc1ccc2nnc(-c3ccc(F)cc3)n2n1	34.0	19.2	18.4*	-0.4	-3.3	-2.9	-0.2	-5.6	21.7*
CC(Oc1ccc2c3c(c(=O)oc2c1)CCC3)C(=O)NCc1ccccn1 (stereo not given)	-9.3	1.0	20.7*	1.7	0.2	-2.3	3.0	-4.5	28.9*
CC(=O)N1c2ccc(S(=O)(=O)N3CCCCC3)cc2CC1C(=O)Nc1ccc(F)cc1C (stereo not given)	-34.1	0.0	0.2	-0.8	-1.4	nt	nt	nt	nt
O=C(O)c1cccc2c1C(=O)c1ccccc1-2	-3.3	12.5	13.7*	22.9	0.0	-4.4	31.4*	-5.9	16.9*
